Experimental data reported in article PMC2233905 (The Journal of General Physiology, 2004).

Experiments:
hEag2 channels = target: T1, hEag2 channels (Homo sapiens, UniProt Q8NCM2); experiment: hEag2 channels expressed in Xenopus oocytes; type: cell-based
T1 sequence (Q8NCM2 1-988): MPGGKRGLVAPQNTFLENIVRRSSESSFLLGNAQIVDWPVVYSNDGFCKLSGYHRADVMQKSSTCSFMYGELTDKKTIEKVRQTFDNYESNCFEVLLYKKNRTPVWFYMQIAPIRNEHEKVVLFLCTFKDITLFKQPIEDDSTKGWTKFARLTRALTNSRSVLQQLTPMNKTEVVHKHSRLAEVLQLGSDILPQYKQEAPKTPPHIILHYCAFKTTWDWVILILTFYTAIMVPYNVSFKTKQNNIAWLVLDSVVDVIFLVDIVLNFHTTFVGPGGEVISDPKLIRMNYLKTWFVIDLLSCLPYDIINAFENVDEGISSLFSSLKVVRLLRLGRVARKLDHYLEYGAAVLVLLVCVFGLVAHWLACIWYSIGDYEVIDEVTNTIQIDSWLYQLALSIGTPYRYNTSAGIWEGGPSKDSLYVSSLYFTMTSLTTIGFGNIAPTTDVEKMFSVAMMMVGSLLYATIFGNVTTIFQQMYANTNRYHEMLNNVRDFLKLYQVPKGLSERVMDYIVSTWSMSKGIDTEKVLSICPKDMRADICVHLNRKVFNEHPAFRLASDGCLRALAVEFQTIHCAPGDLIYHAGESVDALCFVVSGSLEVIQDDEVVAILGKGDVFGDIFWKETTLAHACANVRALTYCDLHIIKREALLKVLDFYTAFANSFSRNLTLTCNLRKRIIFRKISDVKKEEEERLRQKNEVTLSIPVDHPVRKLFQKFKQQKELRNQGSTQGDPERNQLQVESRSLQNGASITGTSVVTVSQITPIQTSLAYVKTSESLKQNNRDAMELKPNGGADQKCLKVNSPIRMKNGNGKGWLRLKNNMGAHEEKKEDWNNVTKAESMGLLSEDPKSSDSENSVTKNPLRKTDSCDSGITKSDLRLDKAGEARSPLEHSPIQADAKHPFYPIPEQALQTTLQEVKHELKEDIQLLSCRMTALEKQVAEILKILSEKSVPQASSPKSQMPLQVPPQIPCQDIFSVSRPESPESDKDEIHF

hEag1 channels = target: T2, hEag1 channels (Homo sapiens, UniProt O95259); experiment: Outside-out patch recordings of hEag1 currents; type: cell-based
T2 sequence (O95259 1-989): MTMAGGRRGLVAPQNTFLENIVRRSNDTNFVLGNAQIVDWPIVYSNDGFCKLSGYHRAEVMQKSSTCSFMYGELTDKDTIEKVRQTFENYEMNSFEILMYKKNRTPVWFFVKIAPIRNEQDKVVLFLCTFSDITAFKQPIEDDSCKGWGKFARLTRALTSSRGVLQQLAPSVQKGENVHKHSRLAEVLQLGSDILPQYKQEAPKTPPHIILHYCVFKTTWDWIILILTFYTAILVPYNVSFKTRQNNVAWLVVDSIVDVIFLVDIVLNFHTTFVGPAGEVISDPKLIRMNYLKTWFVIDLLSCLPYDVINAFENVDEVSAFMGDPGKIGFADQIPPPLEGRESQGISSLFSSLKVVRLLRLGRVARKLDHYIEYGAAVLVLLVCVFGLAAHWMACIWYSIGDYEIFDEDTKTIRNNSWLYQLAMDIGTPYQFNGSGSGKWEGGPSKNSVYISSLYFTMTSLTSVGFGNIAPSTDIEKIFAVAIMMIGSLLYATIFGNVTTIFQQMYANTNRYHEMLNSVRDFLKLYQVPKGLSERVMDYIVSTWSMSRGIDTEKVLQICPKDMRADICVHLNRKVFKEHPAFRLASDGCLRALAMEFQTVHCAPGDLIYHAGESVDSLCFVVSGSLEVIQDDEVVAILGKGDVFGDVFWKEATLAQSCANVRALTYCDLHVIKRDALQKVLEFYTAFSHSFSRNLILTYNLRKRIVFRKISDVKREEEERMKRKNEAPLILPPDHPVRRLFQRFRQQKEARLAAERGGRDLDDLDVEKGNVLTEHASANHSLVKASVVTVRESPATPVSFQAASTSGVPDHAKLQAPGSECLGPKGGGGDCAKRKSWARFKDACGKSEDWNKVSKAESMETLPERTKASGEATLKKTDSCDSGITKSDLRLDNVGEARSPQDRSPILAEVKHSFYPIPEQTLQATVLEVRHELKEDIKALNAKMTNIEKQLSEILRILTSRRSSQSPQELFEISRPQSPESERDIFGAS
Summary of the method: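 Outside-out patches from hEag1-expressing cells at room temperature. Successive 6-s recordings at 80 mV; drug applied to the extracellular face for 2.5 s, then removed. Currents were divided point-wise by control traces, and the time course was fitted with a single exponential to give the block or equilibration time constant and the steady-state fraction blocked.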

COc1ccc(CCN2CCC(Nc3nc4ccccc4n3Cc3ccc(F)cc3)CC2)cc1 [astemizole]
IC50 (hEag2 channels): ~1.5 µM | time constant of block (equilibration of neutral drug) in outside-out patches (hEag1 channels; bath pH 6.0, pipette pH 7.4): 1.7 s | rate of the equilibration process across the membrane (hEag1 channels; outside-out, bath pH 6.0): 0.6 s⁻¹
